Data set [1] deals with T1, Stimulator of interferon genes protein (Homo sapiens, UniProt Q86WV6). As to the kind of experiment: Inhibition of [3H]-cGAMP binding to STING (unknown origin).
The target of data set [2] is T1, Stimulator of interferon genes protein. In words: Activation of STING in human THP1-Dual cells assessed as increase in IP-10 secretion at 0.01 to 10 uM measured after 24 hrs by ELISA. It is filed as cell-based. The settings on record: filed as activator, dose 0.01-10 µM. In a few lines:
(§1)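 THP1-Dual cells seeded at 10⁵ cells/well and treated for 24 h. Human IP-10 and IFN-β in supernatant quantified by ELISA kits. Concentration (pg/mL) derived from a standard curve.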

The species entered for data set [3] is Homo sapiens. In words: Binding affinity to human STING 293Q mutant assessed as thermal stability by measuring melting temperature […] differential scanning fluorimetry (reference value: 46.25 degreeC). The settings on record: filed as activator. In outline:
(§2)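 Thermal shift by DSF: 5 μM STING protein, 50 μM compound and 10× SYPRO Orange in 10 mM HEPES pH 7.5, 150 mM NaCl. Samples heated from 30 to 80 °C at 0.5 °C/min. Tm taken as the temperature of median fluorescence between onset and maximum; n = 3.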

Data set [4] deals with T1, Stimulator of interferon genes protein. In words: Activation of STING in human THP1-Dual cells assessed as increase in IFNbeta secretion at 10 uM measured after 24 hrs by ELISA. It is filed as cell-based. Particulars: filed as activator. In outline: as §1
Data set [5] has as its system Stimulator of interferon genes protein (Homo sapiens), Q86WV6 [R71H,G230A,R293Q]. As to the kind of experiment: Binding affinity to human STING HAQ mutant assessed as thermal stability by measuring melting temperature […] differential scanning fluorimetry (reference value: 37.25 degreeC). Particulars: filed as activator. In a few lines:
as §2

Data set [6] concerns the target T1, Stimulator of interferon genes protein. In words: Activation of STING in human THP1-Dual cells assessed as induction of NF-KB signaling at 0.005 to 10 uM measured after 24 hrs by Quanti-Blue reagent based assay. It is filed as cell-based. The settings on record: filed as activator, dose 0.005-10 µM. In a few lines: (§3)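 THP1-Dual cells (1 × 10⁵/well) treated for 24 h. Supernatant (20 μL) incubated 1 h at 37 °C with QUANTI-Blue, then absorbance read at 650 nm. Fold change calculated relative to vehicle control.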

The species named for data set [7] is Homo sapiens. As to the kind of experiment: Binding affinity to human STING H232 mutant assessed as thermal stability by measuring melting temperature […] differential scanning fluorimetry (reference value: 39.5 degreeC). The settings on record: filed as activator. In outline: as §2
The target in data set [8] is T1, Stimulator of interferon genes protein. As to the kind of experiment: Activation of human STING (139 to 379 residues) expressed in THP1-Blue ISG cells at 10 uM incubated for 24 hrs by quanti-blue SEAP reporter gene assay relative to control. The data set is classed as cell-based. Particulars: filed as activator. In a few lines: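 THP1-Blue-ISG cells (1 × 10⁵/well) treated for 24 h; single-concentration screen at 10 μM. SEAP ISG reporter in 20 μL supernatant read with QUANTI-Blue at 650 nm. Activation given as fold over control, averaging at least two experiments.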

Data set [9] in a line: Solubility of the compound. The data set is classed as physicochemical.
The target of data set [10] is T2, Stimulator of interferon genes protein (Mus musculus) (UniProt Q3TBT3).
T2 sequence (whole entry): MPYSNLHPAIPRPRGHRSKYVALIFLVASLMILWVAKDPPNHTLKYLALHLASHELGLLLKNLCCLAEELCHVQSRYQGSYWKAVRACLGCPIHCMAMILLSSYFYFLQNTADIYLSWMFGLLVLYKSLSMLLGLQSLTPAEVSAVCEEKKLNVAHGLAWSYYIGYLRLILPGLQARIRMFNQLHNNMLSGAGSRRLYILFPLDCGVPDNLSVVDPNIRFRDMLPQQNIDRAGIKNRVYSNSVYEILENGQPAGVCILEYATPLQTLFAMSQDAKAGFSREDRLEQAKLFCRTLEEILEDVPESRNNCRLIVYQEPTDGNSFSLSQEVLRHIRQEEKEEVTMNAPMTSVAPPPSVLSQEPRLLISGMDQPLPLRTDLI
In words: Activation of mouse STING expressed in RAW-Lucia ISG cells at 50 uM incubated for 24 hrs by QUANTI-Luc luciferase reporter gene assay relative to control. Particulars: filed as activator.

Another data set concerns 4T1. As to the kind of experiment: Antitumor activity against mouse 4T1 cells […] in orthotopic BALB/c mouse assessed as tumor regression at 10 mg/kg, iv administered on day 1,4 and 7 post inoculation. It is filed as functional, organism-based. Particulars: time 7.0 day. In outline:
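BALB/c mice bearing orthotopic 4T1 tumors (5 × 10⁵ cells in the breast fat pad; n = 5) dosed iv at 10 mg/kg on days 1, 4 and 7 once tumors reached about 50–100 mm³. Tumor volume calculated as (a × b²)/2 and, with body weight, measured twice weekly.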

In data set [11] the target is T1, Stimulator of interferon genes protein. In words: Activation of STING in human THP1-Dual cells assessed as induction of ISG signaling at 0.005 to 10 uM measured after 24 hrs by Quanti-Blue reagent based assay. The data set is classed as cell-based. Particulars: filed as activator, dose 0.005-10 µM. In outline: as §3
The species named for the next data set is Mus musculus. In words: Binding affinity to mouse STING mR231 mutant assessed as thermal stability by measuring melting temperature […] differential scanning fluorimetry (reference value: 42 degreeC). Particulars: filed as activator. In outline: as §2
Data set [12] addresses T1, Stimulator of interferon genes protein. In words: Activation of STING in human THP1-Dual cells assessed as increase in TBK1/IRF3 phosphorylation measured after 4 hrs by Western blot analysis. It is filed as cell-based. Particulars: filed as activator, dose 3.3-30 µM. In a few lines:
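THP1-Dual cells (8 × 10⁵/well) treated at 3.3, 10 and 30 μM for 4 h, then lysed in SDS sample buffer and boiled. Lysates run on 10% SDS-PAGE and transferred to nitrocellulose. Blots probed for TBK1, phospho-TBK1 Ser172, IRF3, phospho-IRF3 Ser396 and GAPDH, with HRP secondaries and ECL detection.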

Data set [13] deals with Stimulator of interferon genes protein (Homo sapiens), Q86WV6 [UNDEFINED MUTATION]. In words: Binding affinity to human STING R232 mutant assessed as thermal stability by measuring melting temperature […] differential scanning fluorimetry (reference value: 38.75 degreeC). The settings on record: filed as activator. In a few lines:
as §2

In data set [14] the target is T1, Stimulator of interferon genes protein. As to the kind of experiment: Agonist activity at wild type human STING expressed in baculovirus infected Sf21 insect cells.
For data set [15], the target named is Stimulator of interferon genes protein (Homo sapiens, UniProt Q86WV6, G230A/R293Q/R71H). As to the kind of experiment: Agonist activity at human STING HAQ expressed in baculovirus infected Sf21 insect cells.

Calls of active or inactive are those of the source. The calls are words filed in the database; no cut-off is given here.

T1 sequence (Q86WV6 whole entry): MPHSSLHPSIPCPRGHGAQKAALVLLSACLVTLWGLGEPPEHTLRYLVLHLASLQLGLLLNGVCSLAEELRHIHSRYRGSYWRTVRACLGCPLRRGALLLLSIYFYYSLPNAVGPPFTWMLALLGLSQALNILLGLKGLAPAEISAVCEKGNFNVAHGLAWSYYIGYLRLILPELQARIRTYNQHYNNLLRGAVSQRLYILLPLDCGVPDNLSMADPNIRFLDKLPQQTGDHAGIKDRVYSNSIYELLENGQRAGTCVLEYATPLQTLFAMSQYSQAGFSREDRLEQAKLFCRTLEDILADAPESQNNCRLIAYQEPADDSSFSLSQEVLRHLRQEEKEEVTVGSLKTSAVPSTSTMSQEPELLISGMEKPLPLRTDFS
Stimulator of interferon genes protein (Homo sapiens), Q86WV6 [R71H,G230A,R293Q], sequence (Q86WV6 whole entry R71H/G230A/R293Q): as the sequence (Q86WV6 whole entry) above, with R71H, G230A, R293Q counted along it
Stimulator of interferon genes protein (Homo sapiens, UniProt Q86WV6, G230A/R293Q/R71H), sequence (Q86WV6 whole entry R71H/G230A/R293Q): as the sequence (Q86WV6 whole entry) above, with R71H, G230A, R293Q counted along it
Stimulator of interferon genes protein (Homo sapiens), Q86WV6 [UNDEFINED MUTATION], sequence (Q86WV6 whole entry, looked up, change not shown): as the sequence (Q86WV6 whole entry) above

`CCn1nc(C)cc1C(=O)/N=c1\[nH]c2cc(C(=O)O)ccc2n1C[C@@H](O)c1ccccc1`: the IC50 in data set [1] turned out to be 14 µM.

On to `CCn1nc(C)cc1C(=O)/N=c1\[nH]c2cc(C(N)=O)cc(OC)c2n1C/C=C/Cn1/c(=N/C(=O)c2cc(C)nn2CC)[nH]c2cc(C(N)=O)cc(OCCCN3CCOCC3)c21.Cl.Cl.Cl`, for which the outcome (in data set [2]; in data set [4]; in data set [6]; with 4T1; in data set [11]) was Active. For the same compound, the Tm came to 49 °C in the data set filed under Homo sapiens [3]; 48.8 °C in [5]; 50.2 °C in the data set filed under Homo sapiens [7]; 55.5 °C in the data set filed under Mus musculus; 48.5 °C in [13]. Moreover, the figures for the fold change (FC) in data set [8] and in data set [10] were 26 and 8.11, respectively. This compound displayed a solubility in [9] of 3230 µg/mL. Moreover, the Activity entry in [12] was “Dose-Dependent Effect”.

Turning to `COc1cc2cc(C(=O)CCC(=O)O)sc2cc1OC`, the EC50 in [14] came out at 24 µM; in data set [15] it was 8.3 µM.

The values are drawn from ChEMBL document CHEMBL4808161, “Structure-Activity Relationship Study of Amidobenzimidazole Analogues Leading to Potent and Systemically Administrable Stimulator of Interferon Gene (STING) Agonists” (J Med Chem, 2021).
